Measured values from ChEMBL document CHEMBL1128250, “Structure-activity studies of 2,3,4,4a,5,9b-hexahydroindeno[1,2-c]pyridines as antispermatogenic agents for male contraception” (1995).
Where “and” joins values, the source holds several entries; their conditions need not be identical. Equal entries are not always repeated.

Tested on: Mus musculus
Experiment: tested for its effect on spermatogenic index 3 days after single oral dose (30 mg/kg)
Type: functional
Outline: (§1)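 Male CD-1 (ICR)BR outbred Swiss albino mice, 5/dose, single oral gavage dose (10 mL/kg) on day 0 in acetate buffer pH 5 or Tween-20-based vehicle; killed 72 h later. Testis cross-sections scored histologically on a 0–6 spermatogenic index (Sertoli only to >100 late spermatids/tubule). Reported as % reduction versus vehicle control; Dunnett's one-tailed t-test.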

SMILES | Reduction
Cc1ccc([C@@H]2c3cc(C)ccc3[C@H]3CN(C)CC[C@@H]23)cc1.Cl | 38%

Tested on: Mus musculus
Experiment: Tested for its effect on pregnancy index of male CD-1 mice when dosed with 7.5 mg/kg (Dunnett's one-tailed t-test, p<0.05)
Type: functional
Outline: (§2)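 Male CD-1 mice (8–10/group) gavaged daily for 35 days, vehicle 1% Tween-20 in water, 10 mL/kg. From the day after the last dose, each male was housed with two females for up to 5 days, with vaginal copulatory plugs checked each morning. Pregnancy index is litters born per number of females.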

SMILES | Pregnancy index
CCN1CC[C@H]2[C@H](c3ccc(C(=O)OC)cc3)c3cc(C)ccc3[C@H]2C1.Cl | 2

Tested on: Mus musculus
Experiment: Tested for its effect on testes weight 3 days after single sub cutaneous dose (30 mg/kg)
Type: functional, Testis
Outline: (§3)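 Single subcutaneous injection, 10 mL/kg, to male CD-1 mice (5 per dose) in ethanol/Tween-20/water (3:7:90, v/v/v) on day 0. Mice were killed at 72 h; testes were weighed and histology scored for spermatogenic index (0–6). Results are % reduction from the vehicle control, with a 30 mg/kg positive control group. Dunnett's one-tailed t-test.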

SMILES | Reduction
CCN1CC[C@H]2[C@H](c3ccc(C(=O)OC)cc3)c3cc(C)ccc3[C@H]2C1.Cl | 19%
CCN1CC[C@H]2[C@H](c3ccc(C=O)cc3)c3cc(C)ccc3[C@H]2C1.Cl | -4%

Tested on: Mus musculus
Experiment: Tested for its effect on pregnancy index of male CD-1 mice when dosed with 3.75 mg/kg Data are means +/-standard error of the mean (n=4).
Type: functional
Outline: as §2

SMILES | Pregnancy index
CCN1CC[C@H]2[C@H](c3ccc(C(=O)OC)cc3)c3cc(C)ccc3[C@H]2C1.Cl | 16

Tested on: Mus musculus
Experiment: Tested for its effect on testes weight of male CD-1 mice when dosed with 3.75 mg/kg Data are means +/-standard error of the mean (n=4).
Type: functional, Testis
Outline: (§4)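 Male CD-1 mice gavaged daily for 35 days in 1% Tween-20 in water at 10 mL/kg. Half of each group was killed 7 days after the last dose; testes were weighed and sectioned for histology. Spermatogenic index was scored 0–6 from the cell types and late spermatids per tubule. Mean ± SEM; Dunnett's one-tailed t-test versus control.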

SMILES | Testes weight
CCN1CC[C@H]2[C@H](c3ccc(C(=O)OC)cc3)c3cc(C)ccc3[C@H]2C1.Cl | 219.08 mg

Tested on: Mus musculus
Experiment: tested for its effect on spermatogenic index 3 days after single oral dose (10 mg/kg)
Type: functional
Outline: as §1

SMILES | Reduction
Cc1ccc([C@@H]2c3cc(C)ccc3[C@H]3CN(C)CC[C@@H]23)cc1.Cl | 26%

Tested on: Mus musculus
Experiment: Tested for its effect on spermatogenic index 3 days after single oral dose (10 mg/kg)
Type: functional
Outline: (§5)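 Male CD-1 (ICR) mice, 7 weeks old on arrival, 5 per dose, single gavage of 10 mL/kg on day 0. Vehicle was 0.15 M acetate buffer pH 5, ethanol/Tween-20/water 3:7:90, or 1% Tween-20. Mice were killed with CO2 at 72 h and testes weighed and scored for spermatogenic index (0–6 scale). Results are % reduction versus the vehicle control. Dunnett's one-tailed t-test.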

SMILES | Reduction
CCN1CC[C@H]2[C@H](c3ccc(C(=O)OC)cc3)c3cc(C)ccc3[C@H]2C1.Cl | 27%
CCN1CC[C@H]2[C@H](c3ccc(C=O)cc3)c3cc(C)ccc3[C@H]2C1.Cl | 2%

Tested on: Mus musculus
Experiment: Tested for its effect on testes weight 3 days after single oral dose (10 mg/kg)
Type: functional, Testis
Outline: (§6)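 CD-1 outbred Swiss albino male mice, 5 per dose, single gavage on day 0 at 10 mL/kg. Vehicle was 0.15 M acetate buffer pH 5, ethanol/Tween-20/water (3:7:90), or 1% Tween-20 in water. CO2 euthanasia 72 h later. Testes weighed and histologically scored (spermatogenic index 0–6). Values are % reduction versus the assay's vehicle control. Positive control was 30 mg/kg of the parent compound. Significance by Dunnett's one-tailed t-test, p < 0.05.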

SMILES | Reduction
CCN1CC[C@H]2[C@H](c3ccc(C(=O)OC)cc3)c3cc(C)ccc3[C@H]2C1.Cl | 17%
CCN1CC[C@H]2[C@H](c3ccc(C=O)cc3)c3cc(C)ccc3[C@H]2C1.Cl | 6%

Tested on: Mus musculus
Experiment: Tested for its effect on pregnancy index of male CD-1 mice when dosed with 15 mg/kg (Dunnett's one-tailed t-test, p<0.05)
Type: functional
Outline: as §2

SMILES | Pregnancy index
CCN1CC[C@H]2[C@H](c3ccc(C(=O)OC)cc3)c3cc(C)ccc3[C@H]2C1.Cl | 0

Tested on: Mus musculus
Experiment: Tested for its effect on testes weight 3 days after single oral dose (90 mg/kg)
Type: functional, Testis
Outline: as §6

SMILES | Reduction
Cc1ccc([C@@H]2c3cc(C)ccc3[C@H]3CN(C)CC[C@@H]23)cc1.Cl | 8%

Tested on: Mus musculus
Experiment: Tested for its effect on testes weight of male CD-1 mice when dosed with 15 mg/kg (Dunnett's one-tailed t-test, p<0.05)
Type: functional, Testis
Outline: as §4

SMILES | Testes weight
CCN1CC[C@H]2[C@H](c3ccc(C(=O)OC)cc3)c3cc(C)ccc3[C@H]2C1.Cl | 108.94 mg

Tested on: Mus musculus
Experiment: Tested for its effect on testes weight 3 days after single oral dose (3 mg/kg)
Type: functional, Testis
Outline: as §5

SMILES | Reduction
CCN1CC[C@H]2[C@H](c3ccc(C=O)cc3)c3cc(C)ccc3[C@H]2C1.Cl | 7%

Tested on: Mus musculus
Experiment: Tested for its effect on testes weight 3 days after single sub cutaneous dose (3 mg/kg)
Type: functional, Testis
Outline: as §3

SMILES | Reduction
CCN1CC[C@H]2[C@H](c3ccc(C(=O)OC)cc3)c3cc(C)ccc3[C@H]2C1.Cl | 10%

Tested on: Mus musculus
Experiment: Tested for its effect on spermatogenic index 3 days after single oral dose (30 mg/kg)
Type: functional
Outline: as §6

SMILES | Reduction
CCN1CC[C@H]2[C@H](c3ccc(C(=O)OC)cc3)c3cc(C)ccc3[C@H]2C1.Cl | 57% and 46% and 61%
CCN1CC[C@H]2[C@H](c3ccc(C=O)cc3)c3cc(C)ccc3[C@H]2C1.Cl | 31% and 30%

Tested on: Mus musculus
Experiment: Tested for its effect on spermatogenic index 3 days after single oral dose (3 mg/kg)
Type: functional
Outline: as §5

SMILES | Reduction
CCN1CC[C@H]2[C@H](c3ccc(C(=O)OC)cc3)c3cc(C)ccc3[C@H]2C1.Cl | 5%

Tested on: Mus musculus
Experiment: tested for its effect on testes weight 3 days after single oral dose (90 mg/kg)
Type: functional, Testis
Outline: (§7)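 Male CD-1 (ICR)BR outbred Swiss albino mice, 5/dose, given one oral gavage dose (10 mL/kg) on day 0 in 0.15 M acetate buffer pH 5, ethanol/Tween-20/water (3:7:90), or 1% Tween-20 in water; vehicle and positive-control groups in each assay. Killed by CO2 72 h later; testes weighed. Expressed as % reduction versus vehicle control; Dunnett's one-tailed t-test.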

SMILES | Reduction
Cc1ccc([C@@H]2c3cc(C)ccc3[C@H]3CN(C)CC[C@@H]23)cc1.Cl | 7%

Tested on: Mus musculus
Experiment: tested for its effect on testes weight 3 days after single oral dose (30 mg/kg)
Type: functional, Testis
Outline: as §7

SMILES | Reduction
Cc1ccc([C@@H]2c3cc(C)ccc3[C@H]3CN(C)CC[C@@H]23)cc1.Cl | 18%

Tested on: Mus musculus
Experiment: Tested for its effect on spermatogenic index 3 days after single oral dose (90 mg/kg)
Type: functional
Outline: as §6

SMILES | Reduction
CCN1CC[C@H]2[C@H](c3ccc(C(=O)OC)cc3)c3cc(C)ccc3[C@H]2C1.Cl | 68%

Tested on: Mus musculus
Experiment: Tested for its effect on spermatogenic index of male CD-1 mice when dosed with 3.75 mg/kg Data are means +/-standard error of the mean (n=4).
Type: functional
Outline: as §4

SMILES | Spermatogenic index
CCN1CC[C@H]2[C@H](c3ccc(C(=O)OC)cc3)c3cc(C)ccc3[C@H]2C1.Cl | 5.5

Tested on: Mus musculus
Experiment: Tested for its effect on testes weight 3 days after single sub cutaneous (10 mg/kg)
Type: functional, Testis
Outline: as §3

SMILES | Reduction
CCN1CC[C@H]2[C@H](c3ccc(C(=O)OC)cc3)c3cc(C)ccc3[C@H]2C1.Cl | 1%

Tested on: Mus musculus
Experiment: Tested for its effect on testes weight of male CD-1 mice when dosed with 7.5 mg/kg (Dunnett's one-tailed t-test, p<0.05)
Type: functional, Testis
Outline: as §4

SMILES | Testes weight
CCN1CC[C@H]2[C@H](c3ccc(C(=O)OC)cc3)c3cc(C)ccc3[C@H]2C1.Cl | 114.7 mg

Tested on: Mus musculus
Experiment: Tested for its effect on spermatogenic index of male CD-1 mice when dosed with 7.5 mg/kg (Dunnett's one-tailed t-test, p<0.05)
Type: functional
Outline: as §4

SMILES | Spermatogenic index
CCN1CC[C@H]2[C@H](c3ccc(C(=O)OC)cc3)c3cc(C)ccc3[C@H]2C1.Cl | 3

Tested on: Mus musculus
Experiment: Tested for its effect on spermatogenic index of male CD-1 mice when dosed with 15 mg/kg (Dunnett's one-tailed t-test, p<0.05)
Type: functional
Outline: as §4

SMILES | Spermatogenic index
CCN1CC[C@H]2[C@H](c3ccc(C(=O)OC)cc3)c3cc(C)ccc3[C@H]2C1.Cl | 1.6

Tested on: Mus musculus
Experiment: Tested for its effect on spermatogenic index 3 days after single oral dose (3 mg/kg),
Type: functional
Outline: as §5

SMILES | Reduction
CCN1CC[C@H]2[C@H](c3ccc(C=O)cc3)c3cc(C)ccc3[C@H]2C1.Cl | 0%

Tested on: Mus musculus
Experiment: Tested for its effect on testes weight 3 days after single oral dose (30 mg/kg)
Type: functional, Testis
Outline: as §6

SMILES | Reduction
CCN1CC[C@H]2[C@H](c3ccc(C(=O)OC)cc3)c3cc(C)ccc3[C@H]2C1.Cl | 32% and 30%
CCN1CC[C@H]2[C@H](c3ccc(C=O)cc3)c3cc(C)ccc3[C@H]2C1.Cl | 7%

Tested on: Mus musculus
Experiment: Tested for its effect on spermatogenic index 3 days after single sub cutaneous dose (10 mg/kg)
Type: functional
Outline: as §3

SMILES | Reduction
CCN1CC[C@H]2[C@H](c3ccc(C(=O)OC)cc3)c3cc(C)ccc3[C@H]2C1.Cl | 28%

Tested on: Mus musculus
Experiment: Tested for its effect on spermatogenic index 3 days after single oral dose (90 mg/kg),
Type: functional
Outline: as §6

SMILES | Reduction
Cc1ccc([C@@H]2c3cc(C)ccc3[C@H]3CN(C)CC[C@@H]23)cc1.Cl | -3%
CCN1CC[C@H]2[C@H](c3ccc(C(=O)OC)cc3)c3cc(C)ccc3[C@H]2C1.Cl | -5%
